Results published in article PMC3979326 (Science signaling, 2012).
Square brackets hold non-standard residues; d marks the D form. Ends that are not written are not given here. pY = N[C@@H](Cc1ccc(OP(=O)(O)O)cc1)C(=O)O

Experiments:
[1] = system: PC3 cells (PTEN-null prostate cancer); assay: MTT proliferation, PC3 cells; assay type: cell-based; details: 30 μM peptides, 200 nM TGX221, means ± SEM of three experiments, Fig. 6A
[2] = system: Gβγ-mediated activation of Akt via PI3Kβ; assay: Gβγ-mediated Akt activation; assay type: cell-based; details: for effect on Gβγ-mediated increase in Akt phosphorylation at Thr308: 30 μM peptide, Fig. 5A, fig. S7A; for effect on Gβγ-dependent activation of Akt (need for cell entry): fig. S7C, labeled versus unlabeled peptide
In short: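 HEK 293 cells were grown in DMEM with 10% FBS and transfected with human p85α, myc-p110β, myc-Akt, with or without FLAG-Gβ1 and HA-Gγ2. After overnight serum starvation, cells received myristoylated peptide (30 µM final, from DMSO stock) or TGX-221 (50 nM) for 30 min before lysis. Anti-myc immunoprecipitates were blotted for Akt and pT308-Akt, and the pAkt:total Akt ratio was quantified.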

[3] = system: EGF-dependent activation of Akt (RTK-mediated activation of PI3Kβ); assay: EGF-dependent Akt activation; assay type: cell-based; details: intact cells, cell line not named; fig. S7B
[4] = system: p101–p110γ dimer (PI3Kγ); assay: Lipid kinase activity, immunopurified p101–p110γ, Gβγ-stimulated; assay type: biochemical; details: 1 μM p110β-peptide or QEHA, 10 μM SIGK; 200 nM Gβγ; lipid kinase assay
In short: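 Peptides were prepared in 20 mM Tris-HCl pH 7.4, 10 mM NaCl: test peptide 1 µM, scrambled 1 µM, SIGK 10 µM, QEHA 1 µM. Each was preincubated with 200 nM recombinant lipidated Gβγ for 30 min on ice, then with lipid vesicles 10 min on ice. Immunopurified PI3Kγ was added for 10 min before the kinase assay. Data are means ± SEM of triplicates, representative of two to three experiments.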

[5] = system: p110β–Gβ-p85α-icSH2–Gγ-C68S fusion heterotrimer; assay: Lipid kinase activity, fusion heterotrimer; assay type: biochemical, human; details: fig. S3A
[6] = system: loop-swap mutant PI3Kβ; assay: Lipid kinase activity, loop-swap mutant PI3Kβ; assay type: biochemical, human; details: pY (substrate stock 900 nM); compared with wild-type; Fig. 1F, S4A, S4B
In short: (§1)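 Recombinant PI3Kβ from baculovirus-infected insect cells was assayed on lipid vesicles at 1 mg/ml final (5% PIP2, 20% PS, 45% PE, 15% DOPC, 10% cholesterol, 5% sphingomyelin, by weight). Threefold enzyme stocks were 75 nM in Hepes pH 7.5, MgCl2, EDTA. Threefold substrate stocks carried 900 nM RTK-pY and/or 1.5 µM Gβ1γ2. The read-out was 32P-PIP3 captured on nitrocellulose, washed in 1 M NaCl/1% phosphoric acid.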

[7] = system: 532KK-DD mutant PI3Kβ; assay: Lipid kinase activity, 532KK-DD mutant PI3Kβ; assay type: biochemical, human; details: pY (substrate stock 900 nM); compared with wild-type; Fig. 1F, S4A, S4B
In short: as §1

[8] = system: NIH3T3 cells transfected with p110β and p85α (PI3Kβ-dependent transformation); assay: Soft agar colony formation, PI3Kβ-transfected NIH3T3 cells; assay type: cell-based
[9] = system: NIH3T3 cells expressing p110β and p85α; assay: Boyden chamber migration, PI3Kβ-expressing NIH3T3 cells; assay type: cell-based
[10] = system: NIH3T3 cells transfected with plasmid encoding PI3Kβ; assay: Proliferation of PI3Kβ-transfected NIH3T3 cells; assay type: cell-based; details: fig. S7D
[11] = system: p110β; details: ref [7]; cited from earlier work
[12] = system: 532KK-DD mutant PI3Kβ in HEK 293E cells; assay: Gβγ-mediated Akt activation, 532KK-DD mutant PI3Kβ; assay type: cell-based, human; details: myc-Akt, Western blot, Fig. 2A
In short: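 HEK 293E cells were transfected with human p85α, mutant myc-p110β and myc-Akt, with or without FLAG-Gβ1 and HA-Gγ2, then serum-starved overnight. After anti-myc immunoprecipitation, pT308-Akt and total Akt were blotted and quantified by densitometry or infrared imaging. The pAkt:total Akt ratio is expressed as percent of basal.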

[13] = system: p110β with p85-i or p85-ic; assay: Activity of p110β with p85 truncation constructs; assay type: biochemical; details: p85-i (iSH2 only) or p85-ic (iSH2-cSH2); fig. S9
[14] = system: wild-type PI3Kβ; assay: Lipid kinase activity, wild-type PI3Kβ from insect cells; assay type: biochemical, human; details: no pY; Fig. 1F
In short: as §1

[15] = system: NIH3T3 cells transfected with p110β and p85α; assay: Focus formation assay, PI3Kβ-transfected NIH3T3 cells; assay type: cell-based; details: 30 μM peptide; two weeks; crystal violet; Fig. 5D
In short: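 NIH 3T3 cells were plated at 2×10^5 cells/well and transfected with myc-p110β and p85α plasmids. Cells were grown two weeks with medium changed every two days, with myristoylated peptide at 30 µM in the medium throughout. Cells were then fixed and stained with crystal violet, and foci were counted per well.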

[16] = system: PLC-β; assay: Gβγ-mediated PLC-β activation in cells; assay type: cell-based; details: COS-7 cells, 30 μM, 30 min before LiCl; [3H]inositol phosphates; fig. S8C
In short: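 COS-7 cells were transiently transfected with or without Gβγ plasmids. Reactions were stopped with ice-cold 50 mM formic acid and neutralised with 150 mM NH4OH after lysis. [3H]inositol phosphates were isolated on Dowex columns and quantified.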

[17] = system: p101–p110γ dimer; assay: Gβγ-dependent activation of class IB PI3K; details: fig. S8A
[18] = system: p110β protein; assay: Abundance of p110β protein in cells; assay type: cell-based; details: Fig. 5, C and D
[19] = system: PC3 cells co-cultured with macrophages; assay: Collagen invasion assay, macrophage-dependent PC3 invasion; assay type: cell-based; details: collagen I gel, 24 hours, confocal microscopy; two experiments; Fig. 6D
In short: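 BAC-1.2F5 macrophages and PC-3 cells were vitally labelled with red and green CellTracker dyes and co-cultured at 2.5:1. After attachment, cells were overlaid with collagen I gel and incubated 24 h with or without test peptide. Invasion into the 3D gel was quantified by laser scanning confocal detection of dye fluorescence.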

[20] = system: LPA-stimulated Akt phosphorylation in NIH3T3 cells; assay: LPA-stimulated Akt activation; assay type: cell-based; details: 30 μM peptide, 10 nM LPA for 5 min, Western blot, Fig. 5B
[21] = system: adenylyl cyclase 2; assay: Adenylyl cyclase assay, synergistic activation by Gβγ and Gαs; assay type: biochemical; details: 30 μM; 20 nM each Gαs and Gβγ; Sf9 membranes; 10 min at 30°C; fig. S8B
[22] = system: p110β–Rab5 binding; assay: Rab5 pulldown assay; details: GST-Rab5 pulldown; fig. S8, E and F
In short: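 HEK 293T cells were transfected with wild-type or mutant myc-p110β plus p85α. Lysates were incubated with GTPγS-Rab5 or GST beads, washed, and bound proteins blotted.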

[23] = system: NIH3T3 cells transfected with 12V-Ras; assay: Soft agar colony formation, oncogenic Ras; assay type: cell-based; details: Fig. 5E
In short: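 Transfected NIH 3T3 cells were grown in DMEM with 10% calf serum. Two days after transfection, 2,500 cells/well were plated in 0.3% top agar over 0.6% bottom agar. Myristoylated peptide was present at 30 µM in both gels and the medium. Colonies were counted 3 weeks later.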

[24] = system: PC3 cells; assay: Boyden chamber chemotaxis, PC3 cells; assay type: cell-based; details: 10% FBS, 20 μM (Fig. 6C legend), three experiments
In short: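 PC-3 cells (5×10^4) were seeded on inserts with 8.0 µm pores. The upper chamber held serum-free medium with DMSO or myristoylated test peptide. The lower chamber held medium with 10% FBS plus DMSO or peptide.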

[25] = system: PLCβ3; assay: In vitro Gβγ-mediated activation of PLCβ; assay type: biochemical; details: PLCβ3 1 nM, 10 min at 30°C, [3H]PIP2; fig. S8D
In short: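 Reactions used recombinant PLCβ3 with a range of peptide concentrations, with or without 200 nM Gαq and with or without Gβγ. Buffer was 20 mM Hepes pH 7.2, 70 mM KCl, 3 mM EGTA, 10 mM NaF, 20 µM AlCl3, 5 mM MgCl2. Substrate was 33 µM PIP2/333 µM PE with [3H]PIP2, free Ca2+ 200 nM. Reactions were stopped with 10% TCA plus BSA, and supernatant counted by scintillation.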

Cc1cc(C(C)Nc2ccccc2)c2nc(N3CCOCC3)cc(=O)n2c1 (stereo not drawn) [TGX221, reference compound]
effect on PC3 cell proliferation [1]: unaffected
effect on Gβγ-dependent Akt activation (TGX-221) ([2]; HEK 293E cells with p110β, p85α, myc-Akt, Gβ1γ2, TGX-221 50 nM, 30 min, fig. S5A): specifically inhibited
effect on EGF-dependent activation of Akt [3]: substantial inhibitory effect

SIGKAFKILGYPDYD
effect on Gβγ-mediated activation of p101–p110γ dimers [4]: inhibited

ESDGG[pY]MDMSKDESID[pY]VPMLDMKGDIKYADIE
stimulation of fusion heterotrimer [5]: could be stimulated
activation of mutant PI3Kβ by pY (loop-swap) [6]: activated to a similar extent
activation of mutant PI3Kβ by pY (532KK-DD) [7]: activated to a similar extent

pertussis toxin [reference compound]
effect on PC3 cell proliferation [1]: proliferation was inhibited
effect on wild-type p110β-enhanced transformation ([8]; pertussis toxin, NIH3T3 cells, fig. S6, B and C): inhibited
effect on wild-type p110β-enhanced migration ([9]; pertussis toxin, fig. S6, B and C): inhibited
effect on proliferation of PI3Kβ-transfected NIH3T3 cells [10]: neither the myristoylated peptide nor pertussis toxin inhibited the proliferation

Gβγ: Recombinant human Gβ1, N-terminally hexahistidine-tagged bovine wild-type Gγ2
stimulation of p110β in the absence of p85 [11]: stimulates p110β
Akt activation in presence of exogenous Gβγ, 532KK-DD mutant [12]: complete loss of Akt activation
stimulation of p110β associated with p85-i or p85-ic [13]: stimulates p110β
stimulation of fusion heterotrimer [5]: could be stimulated
PI3Kβ activation by Gβγ in the absence of pY [14]: activated PI3Kβ in the absence of pY
pT308-Akt in presence of exogenous Gβγ, wild-type PI3Kβ ([2]; HEK 293E cells, wild-type PI3Kβ, myc-Akt, Western blot, Fig. 2A): marked increase

KAAEIASSDSANVSSRGGKKFLPV [myristoylated p110β-peptide]
effect on PI3Kβ-dependent transformation, focus formation [15]: inhibited
effect on Gβγ-mediated activation of PLC-β in cells [16]: no effect
effect on Gβγ-dependent activation of class IB PI3K (p101–p110γ) [17]: no effect
effect on PC3 cell proliferation [1]: proliferation was inhibited
effect on abundance of p110β protein [18]: did not reduce the abundance of p110β protein
effect on Gβγ-mediated increase in Akt phosphorylation at Thr308 ([2]; 30 min, Western blot): completely inhibited
effect on Gβγ-dependent activation of Akt (need for cell entry) ([2]; listed as myristoylated): inhibited Gβγ-dependent activation of Akt
effect on macrophage-dependent PC3 cell invasion [19]: blocked
effect on LPA-stimulated increase in Akt phosphorylation at Thr308 [20]: completely inhibited
effect on synergistic activation of adenylyl cyclase by Gβγ and Gαs [21]: no effect
effect on PI3Kβ-dependent transformation, soft agar colony formation ([8]; 30 μM peptide in gels and media, colonies counted after 3 weeks, Fig. 5C): inhibited
effect on enhanced migration of PI3Kβ-transfected NIH3T3 cells ([9]; Boyden chamber towards 10% FBS, 24 hours, 30 μM, Fig. 5F): blocked the enhanced migration
effect on binding of p110β to Rab5 [22]: no effect
effect on cellular transformation by oncogenic Ras [23]: no effect
effect on proliferation of PI3Kβ-transfected NIH3T3 cells [10]: neither the myristoylated peptide nor pertussis toxin inhibited the proliferation
effect on chemotaxis of PC3 cells toward serum [24]: inhibited the chemotaxis
effect on EGF-dependent activation of Akt [3]: no effect

QEHAQEPERQYMHIGTMVEFAYALVGK
effect on Gβγ-mediated activation of p101–p110γ dimers [4]: inhibited

NGAEKVGSADSKSIAFVSLKARSP [myristoylated scrambled peptide, reference compound]
effect on PI3Kβ-dependent transformation, focus formation [15]: but not the myristoylated scrambled peptide, inhibited
effect on PC3 cell proliferation [1]: unaffected
effect on Gβγ-mediated increase in Akt phosphorylation at Thr308 ([2]; 30 min, Western blot): minimal effects
effect on LPA-stimulated increase in Akt phosphorylation at Thr308 [20]: minimal effects

KAAEIASSDSANVSSRGGKKFLPV [p110β-peptide]
effect on Gβγ-dependent activation of Akt (need for cell entry) ([2]; listed as unlabeled peptide): no such effect
effect on Gβγ-mediated activation of p101–p110γ dimers [4]: no effect on Gβγ-mediated activation of p101–p110γ dimers
effect on Gβγ-mediated activation of PLC-β in vitro [25]: no effect
